Laboratory results reported in ChEMBL document CHEMBL1158487, “Small molecule chloropyramine hydrochloride (C4) targets the binding site of focal adhesion kinase and vascular endothelial growth factor receptor 3 and suppresses breast cancer growth in vivo” (J Med Chem, 2009).
pIC50: −log10 of the molar value. The source made the active and inactive calls. The rule behind the calls is not given here.

Columns and labels:
[1] = system: BT-474; experiment: Cytotoxicity against human BT474 cells assessed as cell viability at 0.1 to 10 uM by MTS assay; format: functional, cell-based
Procedure, shortened: (§1)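 MTS cell survival assay. Cells were plated at 5.0 × 10^3 per well and allowed to attach overnight, then given fresh medium with or without compound for the designated time. Absorbance was read per the kit protocol. Mean ± SEM of three or more independent experiments.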

[2] = system: MCF7; experiment: Induction of apoptosis in human MCF7 cells at 10 uM after 48 hrs by TUNEL assay; format: functional
[3] = Cytotoxicity against human MCF10A cells assessed as cell viability at 100 uM by MTS assay; format: cell-based; conditions: mcf-10a; procedure, shortened: as §1
[4] = biological target: Vascular endothelial growth factor receptor 3 (Homo sapiens) (UniProt P35916); experiment: Inhibition of VEGFR3 phosphorylation in human MCF7 cells expressing VEGFR3 cells assessed as partial dephosphorylation at Tyr1063/1068 activation loop at 1 uM after 24 hrs by Western blotting; format: cell-based
Sequence of Vascular endothelial growth factor receptor 3 (Homo sapiens) (P35916 whole entry): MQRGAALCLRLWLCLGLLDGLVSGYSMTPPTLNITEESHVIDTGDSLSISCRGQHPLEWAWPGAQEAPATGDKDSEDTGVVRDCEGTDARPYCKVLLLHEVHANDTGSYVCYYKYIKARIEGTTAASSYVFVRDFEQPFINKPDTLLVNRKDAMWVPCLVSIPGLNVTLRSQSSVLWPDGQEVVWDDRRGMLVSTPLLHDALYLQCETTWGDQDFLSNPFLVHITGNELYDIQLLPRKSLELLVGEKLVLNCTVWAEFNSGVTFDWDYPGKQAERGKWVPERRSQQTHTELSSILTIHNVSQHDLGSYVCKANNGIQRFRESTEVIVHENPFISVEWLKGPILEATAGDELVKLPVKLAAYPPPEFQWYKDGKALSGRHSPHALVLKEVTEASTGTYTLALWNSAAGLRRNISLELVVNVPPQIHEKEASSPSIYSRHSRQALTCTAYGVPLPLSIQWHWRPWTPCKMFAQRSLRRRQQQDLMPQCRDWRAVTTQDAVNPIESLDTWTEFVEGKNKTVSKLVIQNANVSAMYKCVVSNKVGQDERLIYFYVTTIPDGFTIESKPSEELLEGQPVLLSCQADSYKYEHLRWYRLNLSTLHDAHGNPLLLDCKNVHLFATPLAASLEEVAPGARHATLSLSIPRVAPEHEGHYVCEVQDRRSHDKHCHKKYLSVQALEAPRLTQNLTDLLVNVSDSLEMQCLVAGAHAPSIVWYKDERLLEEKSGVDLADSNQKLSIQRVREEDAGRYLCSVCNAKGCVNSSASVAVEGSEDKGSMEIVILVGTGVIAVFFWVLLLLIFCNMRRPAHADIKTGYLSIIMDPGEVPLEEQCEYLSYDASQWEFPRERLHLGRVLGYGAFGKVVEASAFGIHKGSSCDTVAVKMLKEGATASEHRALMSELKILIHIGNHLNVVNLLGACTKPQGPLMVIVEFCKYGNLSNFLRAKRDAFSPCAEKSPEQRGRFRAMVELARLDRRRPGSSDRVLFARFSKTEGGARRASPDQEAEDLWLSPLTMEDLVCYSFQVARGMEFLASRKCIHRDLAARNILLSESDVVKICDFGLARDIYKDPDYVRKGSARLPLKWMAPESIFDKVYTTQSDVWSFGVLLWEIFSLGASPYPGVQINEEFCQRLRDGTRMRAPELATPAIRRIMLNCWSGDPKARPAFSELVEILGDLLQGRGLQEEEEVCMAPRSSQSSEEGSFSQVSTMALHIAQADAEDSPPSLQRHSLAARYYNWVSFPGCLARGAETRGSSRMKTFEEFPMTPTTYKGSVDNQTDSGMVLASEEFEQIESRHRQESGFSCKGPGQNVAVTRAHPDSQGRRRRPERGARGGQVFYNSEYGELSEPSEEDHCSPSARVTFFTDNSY

[5] = system: MCF7; experiment: Antiproliferative activity against human MCF7 cells expressing VEGFR3 at 0.1 to 10 uM by BrdU incorporation assay; format: functional, cell-based; conditions: TDE = time-dependent effect
Procedure, shortened: (§2)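 Cells plated at 2.5 × 10^3 per well and allowed to attach overnight. Fresh growth medium with or without compound was added along with BrdU labelling reagent, and cells were incubated for the set time. BrdU incorporation was then read with a kit per the manufacturer. Data are mean ± SEM of three or more independent experiments, compared by two-tailed Student's t test.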

[6] = system: BT-474; experiment: Induction of apoptosis in human BT474 cells assessed as PARP degradation after 48 hrs; format: functional, cell-based
[7] = system: BT-474; experiment: Cytotoxicity against human BT474 cells assessed as cell viability at 100 uM by MTS assay; format: functional, cell-based; procedure, shortened: as §1
[8] = system: MCF7; experiment: Induction of apoptosis in human MCF7 cells expressing VEGFR3 after 48 hrs by TUNEL assay; format: functional, cell-based
[9] = system: MCF7; experiment: Decrease in colocalization of FAK-VEGFR3 complex in human MCF7 cells expressing VEGFR3 at 10 uM after 24 hrs by confocal microscopy; format: functional; design: scale not given: the % may be the effect or the level left
Procedure, shortened: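 Cells were treated for 24 h with DMSO or 10 µM compound, then dual-immunostained for FAK (Alexa Fluor 488) together with VEGFR-3 or paxillin (Alexa Fluor 546). Confocal microscopy with scatter-plot analysis gave the percentage of colocalized molecules.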

[10] = biological target: Vascular endothelial growth factor receptor 3 (Homo sapiens) (UniProt P35916); experiment: Inhibition of VEGFR3 phosphorylation in human BT474 cells assessed as partial dephosphorylation at Tyr1063/1068 activation loop at 1 to 10 uM by Western blotting; format: cell-based; conditions: BT-474, TDE = time-dependent effect
[11] = system: A-375; experiment: Cytotoxicity against human A375 cells after 72 hrs by MTS assay; format: functional, cell-based; conditions: A-375, 72 h
Procedure, shortened: (§3)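 MTS viability assay, read as mitochondrial dehydrogenase activity of metabolically active cells. Cells were seeded at 5.0 × 10^3 per well and attached overnight. Fresh medium with or without compound was added, followed by 72 h exposure at increasing concentrations. Error shown as ±SEM.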

[12] = system: MCF7; experiment: Antiproliferative activity against human MCF7 cells expressing VEGFR3 after 48 hrs by BrdU incorporation assay; format: functional, cell-based; procedure, shortened: as §2
[13] = system: MCF7; experiment: Induction of apoptosis in human MCF7 cells assessed as procaspase 8 activation after 48 hrs; format: functional, cell-based
[14] = system: MCF7; experiment: Antiproliferative activity against human MCF7 cells at 10 uM after 48 hrs by BrdU incorporation assay; format: functional, cell-based; procedure, shortened: as §2
[15] = system: COLO 205; experiment: Cytotoxicity against human COLO205 cells assessed as cell viability after 72 hrs by MTS assay; format: functional, cell-based; conditions: COLO 205, 72 h; procedure, shortened: as §3
[16] = biological target: Vascular endothelial growth factor receptor 3 (Homo sapiens) (UniProt P35916); experiment: Inhibition of VEGFR3 phosphorylation in human MCF7 cells expressing VEGFR3 assessed as complete dephosphorylation at Tyr1063/1068 activation loop at 10 uM by Western blotting; format: cell-based
[17] = system: MCF7; experiment: Cytotoxicity against human MCF7 cells expressing VEGFR3 assessed as cell viability at 10 uM after 48 hrs by MTS assay; format: functional
Procedure, shortened: (§4)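 Viability measured by MTS after 48 h exposure. Cells were seeded at 5.0 × 10^3 per well and attached overnight before compound-containing medium was added. BT474 is a […] subclone grown in RPMI-1640 with 10% FBS and 250 µg/ml insulin. MCF7 stable clones carried either empty pcDNA3 or VEGFR-3. Mean ± SEM, ≥3 experiments, two-tailed t test.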

[18] = system: MCF7; experiment: Antitumor activity against human MCF7 cells expressing VEGFR3 xenografted in nude-foxn1nu mouse assessed as reduction in tumor growth at 60 mg/kg, ip qd administered day after injection of cells after 21 days relative to control; format: functional; design: scale not given: the % may be the effect or the level left; conditions: route intraperitoneal
Procedure, shortened: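 Female 5–6-week hsd:athymic nude-foxn1nu mice (5 per group) were given 2–5 × 10^6 MCF7-VEGFR-3 cells per 200 µl subcutaneously in the right flank. From the next day they received 60 mg/kg ip once daily or PBS vehicle for 21 days. Tumours were measured thrice weekly (volume = length × width² × 0.5), then excised and weighed at sacrifice.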

[19] = system: MCF7; experiment: Induction of apoptosis in human MCF7 cells assessed as PARP degradation after 48 hrs; format: functional, cell-based
[20] = system: MCF7; experiment: Induction of apoptosis in human MCF7 cells expressing VEGFR3 assessed as procaspase 8 activation after 48 hrs; format: functional, cell-based
[21] = biological target: Vascular endothelial growth factor receptor 3 (Homo sapiens) (UniProt P35916); experiment: Inhibition of VEGFR3 phosphorylation in human MCF7 cells expressing VEGFR3 assessed as complete dephosphorylation at Tyr1063/1068 activation loop after 24 hrs by Western blotting; format: cell-based
[22] = system: MCF7; experiment: Cytotoxicity against human MCF7 cells assessed as cell viability at 1 uM after 48 hrs by MTS assay; format: functional, cell-based; procedure, shortened: as §4
[23] = biological target: Vascular endothelial growth factor receptor 3 (Homo sapiens) (UniProt P35916); experiment: Inhibition of VEGFR3 phosphorylation in human MCF7 cells expressing VEGFR3 assessed as complete dephosphorylation at Tyr1063/1068 activation loop at 1 to 10 uM by Western blotting; format: cell-based; conditions: TDE = time-dependent effect
[24] = biological target: Vascular endothelial growth factor receptor 3 (Homo sapiens) (UniProt P35916); experiment: Inhibition of VEGFR3 phosphorylation in human BT474 cells assessed as complete dephosphorylation at Tyr1063/1068 activation loop at 1 to 10 uM by Western blotting; format: cell-based; conditions: BT-474, TDE = time-dependent effect
Procedure, shortened: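 BT474 cells were exposed for 24 h to increasing doses (1 and 10 µM). Western blots of lysates were probed with a phospho-specific VEGFR-3 antibody for Tyr1063/1068 in the kinase activation loop.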

[25] = system: BT-474; experiment: Relocalization of FAK-VEGFR3 complex from cytoplasm to nucleus in human BT474 cells at 10 uM after 24 hrs by confocal microscopy; format: functional, cell-based
Procedure, shortened: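 BT474 cells given DMSO or 10 µM compound for 24 h, dual-immunostained for FAK (Alexa Fluor 488) and VEGFR-3 (Alexa Fluor 546), imaged by confocal microscopy; percentage of colocalized FAK/VEGFR-3 molecules derived by scatter-plot analysis.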

[26] = system: MCF7; experiment: Induction of apoptosis in human MCF7 cells expressing VEGFR3 assessed as PARP degradation after 48 hrs; format: functional, cell-based
[27] = system: BT-474; experiment: Induction of apoptosis in human BT474 cells assessed as procaspase 8 activation after 48 hrs; format: functional, cell-based
[28] = Cytotoxicity against human C8161 cells after 72 hrs by MTS assay; format: functional, cell-based; conditions: C8161, 72 h; procedure, shortened: as §3
[29] = biological target: Focal adhesion kinase 1 (Homo sapiens) (UniProt Q05397); experiment: Inhibition of FAK phosphorylation in human BT474 cells assessed as decrease in total phosphorylation at 10 uM after 24 hrs by immunoprecipitation technique; format: cell-based; conditions: BT-474
Sequence of Focal adhesion kinase 1 (Homo sapiens) (Q05397 2-1052 limits assumed): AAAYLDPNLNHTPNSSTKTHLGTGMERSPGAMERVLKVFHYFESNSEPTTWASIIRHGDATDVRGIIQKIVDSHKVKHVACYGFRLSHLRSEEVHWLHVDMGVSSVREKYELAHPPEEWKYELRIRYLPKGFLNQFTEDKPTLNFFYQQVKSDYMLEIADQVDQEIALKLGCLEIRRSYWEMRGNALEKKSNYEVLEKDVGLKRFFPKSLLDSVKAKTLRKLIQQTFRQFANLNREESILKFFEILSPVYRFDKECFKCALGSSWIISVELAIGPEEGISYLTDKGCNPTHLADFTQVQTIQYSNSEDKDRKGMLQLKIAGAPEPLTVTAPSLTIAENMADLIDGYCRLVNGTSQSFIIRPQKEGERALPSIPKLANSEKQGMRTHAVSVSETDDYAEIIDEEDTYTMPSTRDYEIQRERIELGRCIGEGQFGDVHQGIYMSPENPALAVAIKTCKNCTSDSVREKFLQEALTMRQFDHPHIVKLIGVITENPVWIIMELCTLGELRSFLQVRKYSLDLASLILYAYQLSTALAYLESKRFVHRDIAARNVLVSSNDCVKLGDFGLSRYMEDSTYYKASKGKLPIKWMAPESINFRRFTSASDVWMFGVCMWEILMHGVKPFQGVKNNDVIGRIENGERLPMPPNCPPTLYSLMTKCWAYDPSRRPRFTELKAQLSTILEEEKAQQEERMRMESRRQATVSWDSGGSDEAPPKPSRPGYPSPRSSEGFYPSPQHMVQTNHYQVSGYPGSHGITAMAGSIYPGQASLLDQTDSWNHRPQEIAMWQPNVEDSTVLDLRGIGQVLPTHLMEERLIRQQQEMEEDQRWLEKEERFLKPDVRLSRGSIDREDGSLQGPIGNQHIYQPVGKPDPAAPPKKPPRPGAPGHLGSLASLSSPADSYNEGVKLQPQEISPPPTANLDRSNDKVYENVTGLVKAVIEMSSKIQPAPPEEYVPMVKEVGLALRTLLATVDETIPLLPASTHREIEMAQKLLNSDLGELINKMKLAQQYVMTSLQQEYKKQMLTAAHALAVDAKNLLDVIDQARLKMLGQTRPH
Procedure, shortened: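 MCF7-VEGFR-3 and BT474 cells were treated for 24 h at 10 µM or 1 µM. FAK was immunoprecipitated and blotted with anti-phosphotyrosine antibody 4G10 to assess total FAK tyrosine phosphorylation.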

**Q.** Which results are given for `CN(C)CCN(Cc1ccc(Cl)cc1)c1ccccn1.Cl` [CHLORPYRAMIN HYDROCHLORIDE]?
**A.** Activity [1]: Active; Activity [2]: 18%; Activity [3]: Active; Activity [4]: Active; Activity [5]: tde; Activity [6]: Dose-dependent effect; Activity [7]: Active; Activity [8]: Dose-dependent effect; Activity [9]: 29%; Activity [10]: tde; pIC50 [11]: 6.00; Activity [12]: Dose-dependent effect; Activity [13]: Dose-dependent effect; Activity [14]: inactive; pIC50 [15]: 6.00; Activity [16]: Active; fold change (FC) [17]: 2; Activity [18]: 20%; Activity [19]: Dose-dependent effect; Activity [20]: Dose-dependent effect; Activity [21]: Dose-dependent effect; Activity [22]: Active; Activity [23]: tde; Activity [24]: tde; Activity [25]: Active; Activity [26]: Dose-dependent effect; Activity [27]: Dose-dependent effect; pIC50 [28]: 6.00; Activity [29]: Active
